SUMO1-SIM PPI: modulators of human SUMO1-mediated protein-protein interactions; SUMO1 binding to a labelled peptide, TR-FRET, 1 h; AID 602429; inhibition, % at 20 µM; 0.33% of 360,000 active; P63165; in the data active = inhibition above about 37%
Target sequence (P63165 whole entry, looked up): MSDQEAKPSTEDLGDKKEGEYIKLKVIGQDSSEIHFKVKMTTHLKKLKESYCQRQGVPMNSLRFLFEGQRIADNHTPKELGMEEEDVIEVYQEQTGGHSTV
DNMT1 inh: DNMT1 (human) enzyme inhibition; P26358; DNMT1 molecular beacon, Hinp1I cleavage, fluorescence; inhibition (reported as % activation of signal), % at 10 µM; 0.83% of 360,000 active; AID 588458; in the data active = inhibition above about 50%
STEP block: inhibitors of human striatal-enriched phosphatase STEP; 0.25% of 360,000 active; recombinant STEP, OMFP fluorogenic substrate, fluorescence; AID 588621; inhibition, % at 20 µM;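 active = inhibition at 20 µM, scaled per plate between control wells, above about 37%, limit read from the data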;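 also: 0% = DMSO with enzyme and substrate and 100% = substrate only without enzyme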
Target sequence (P54829 whole entry, looked up): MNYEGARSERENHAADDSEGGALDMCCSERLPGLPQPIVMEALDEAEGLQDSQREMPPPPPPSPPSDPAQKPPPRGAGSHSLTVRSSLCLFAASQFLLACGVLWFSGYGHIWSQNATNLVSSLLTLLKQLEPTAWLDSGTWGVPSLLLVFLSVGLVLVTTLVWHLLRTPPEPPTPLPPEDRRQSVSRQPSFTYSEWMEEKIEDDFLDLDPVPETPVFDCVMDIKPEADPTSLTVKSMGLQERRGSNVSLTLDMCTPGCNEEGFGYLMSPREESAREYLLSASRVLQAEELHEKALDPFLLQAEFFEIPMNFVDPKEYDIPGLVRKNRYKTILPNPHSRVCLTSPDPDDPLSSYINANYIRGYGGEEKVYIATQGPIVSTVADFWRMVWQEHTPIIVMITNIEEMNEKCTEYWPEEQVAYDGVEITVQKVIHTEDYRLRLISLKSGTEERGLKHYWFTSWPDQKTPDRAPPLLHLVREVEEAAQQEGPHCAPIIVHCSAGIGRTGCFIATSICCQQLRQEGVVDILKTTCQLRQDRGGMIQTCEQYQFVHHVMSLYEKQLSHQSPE
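medium = Bis-Tris buffer pH 6.0, 2.5 mM DTT, 0.005% Tween 20 | test system = STEP (striatal-enriched tyrosine phosphatase) enzyme, cell-free | measure = normalized % inhibition | compound dosing = 20 µM, 1% DMSO | also added = 25 µM OMFP | schedule = reaction 20 min, ambient temperature | measured by = fluorescence read at 480 nm ex / 540 nm em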
Scp-1 inhibitor: inhibitors of human Scp-1 phosphatase; 0.88% of 340,000 active; Recombinant Scp1, phosphopeptide, malachite green phosphate absorbance; inhibition, % at 20 µM; Q9GZU7; AID 493091;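 active = inhibition above about 50% at 20 µM, limit read from the data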;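 also: plate controls were DMSO wells with enzyme for no effect and wells lacking enzyme for full effect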
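Material – SCP-1 phosphatase catalytic domain, residues 76-261 · Buffer or medium – Acidic Tris acetate buffer with magnesium and detergent · Also added – Phospho 17-mer peptide substrate · Compound – single 20 µM dose, 1% DMSO · Times – 45 min room-temperature reaction, 5 min colour, 30 min stabiliser · Technique – Phosphate-binding colour reagent, absorbance read at 630 nm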
LMPTP block: blocks human LMPTP phosphatase. P24666. recombinant LMPTP-A, OMFP fluorogenic substrate, fluorescence intensity. inhibition, % at 20 µM. 0.22% of 360,000 active. AID 651560;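 active = compounds that cut the enzyme signal by at least half of the control window in the single-dose screen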;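 also: plate controls were DMSO wells with enzyme plus substrate for no effect and substrate without enzyme for full effect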
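test system = LMPTP-A | amount = 0.625 nM LMPTP-A final | reagent = fluorogenic phosphatase substrate OMFP at 400 µM final | incubation = 50 min at room temperature | benchmarks = no-enzyme low control, uninhibited high control | medium = Bis-Tris pH 6.0, DTT, detergent | signal = fluorescence intensity of OMFP turnover product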
CSN deneddyl inh: CSN deneddylation inhibition | 0.38% of 360,000 active | inhibition, % at 12.5 µM | Purified CSN, SCF-Nedd8-OG deneddylation, fluorescence polarization | Q92905;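 active = pattern-corrected inhibition above about 35%, with an unprinted fluorescence ratio check between 0.5 and 1.5, limit read from the data, passing the limit was not always enough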;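 also: 0% = enzyme with substrate and 100% = substrate without enzyme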
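test system = HEK293T-derived human Csn5 enzyme | amount = 0.24 nM Csn5 enzyme, final concentration | medium = Tris/NaCl/DTT buffer, pH 7.5 | schedule = 90 min reaction at room temperature | signal = FP | evaluation = inhibition of Csn5 cleavage, % | compound dosing = single dose of 12.5 µM compound with 0.25% DMSO | probe or stimulus = 10 nM SCFSkp2-Nedd8OG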
Scp-1 conf: Scp-1 (human) inhibition, single-dose confirmed; 61% of 2,500 active; AID 540281; inhibition, % at 20 µM; recombinant SCP-1 catalytic domain, phosphate release, malachite green absorbance; shares compounds with Scp-1 inhibitor;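 also: plate controls were DMSO with enzyme for no effect and buffer wells lacking enzyme for full effect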
MG interference: counter-screen for Scp-1 inhibitors: colorimetric interference. shares compounds with Scp-1 inhibitor. Colorimetric interference counterscreen, malachite green absorbance 630 nm. apparent inhibition (interference), % at 20 µM. 2,500 tested, under 10 active. AID 540313;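 also: compounds added after enzyme reaction finished so only phosphate colour detection is probed; plate controls were DMSO wells with completed Scp-1 reaction for no effect and substrate wells lacking enzyme for full effect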
Scp-1 Tm shift: validation of human Scp-1 inhibitors by thermal shift binding. thermal shift relative to vanadate control, % at 40 µM. Recombinant SCP1, Sypro Orange thermal shift Tm. shares compounds with Scp-1 inhibitor. 25% of 1,500 active;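 active = substances whose mean melting-temperature shift, as a percentage of the reference inhibitor's shift, reaches about 5.3%, limit read from the data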;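 also: 0% = Tm of DMSO wells and 100% = Tm with sodium orthovanadate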
DNMT1 interf DR: shows spectral interference in the DNMT1 beacon assay; 200 tested, under 10 active; IC50, µM; shares compounds with DNMT1 inh; molecular beacon fluorescence, spectral interference counter-screen; call rule not given here
DNMT1 inh conf: DNMT1 inhibition confirmation, single concentration; inhibition, % at 10 µM; 8% of 2,300 active; AID 602385; shares compounds with DNMT1 inh; DNMT1 molecular beacon HinP1I cleavage, fluorescence;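 active = average inhibition of at least 30% in the single-concentration confirmation test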
Beacon interf: beacon fluorescence artifact counter-screen | shares compounds with DNMT1 inh | DNMT1 molecular beacon spectral interference counterscreen, fluorescence 485/520 | activation (fluorescence interference), % at 10 µM | 1% of 2,300 active;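 active = activation of at least 30% at 10 µM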;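 also: DNMT1 catalytic domain with a HinP1I cleavage step and a FAM/dabcyl DNA beacon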
An asterisk follows results filed as active; / = not tested or not shown. Compounds with a hit are over-represented: about 1.9% of the library has one in this group of screens.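 The calls were made as follows, unless noted: active = inhibition of at least 30% at 20 µM; inactive = the rest.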

SMILES	SUMO1-SIM PPI	DNMT1 inh	STEP block	Scp-1 inhibitor	LMPTP block	CSN deneddyl inh	Scp-1 conf	MG interference	Scp-1 Tm shift	DNMT1 inh conf	Beacon interf	others
Cc1ccc(S(=O)(=O)/N=C2/NC(=O)/C(=C/c3ccc(Br)o3)S2)cc1	27	85*	8	56*	3	34	54*	-28	14*	8	-1
CC(C)CC1Nc2ccc(C(=O)NCc3ccc4c(c3)OCO4)cc2NC1=O (stereo not drawn)	-5	-1	0	-10	1	-2	-5	-2	/	/	/
O=C(N/N=C/c1ccco1)C1CC1c1ccccc1 (stereo not drawn)	0	92*	4	60*	6	11	48*	-14	-14	21	4
CS(=O)(=O)c1ccc(-c2sc3ccccc3c2C(=O)N2CCN(c3ccc(F)cc3)CC2)cc1	-1	60*	-3	68*	6	-5	63*	-10	4	10	1
CSc1cccc(-n2ccc(=O)c(C)c2C)c1	1	0	-3	-2	0	3	/	/	/	/	/
O=C(Nc1cccc([N+](=O)[O-])c1)Nc1ccc2c(c1)OCCO2	-6	0	-1	-10	1	0	/	/	/	/	/
Cn1c(NC(=O)c2ccc(C(C)(C)C)cc2)cc(=O)n(C)c1=O	2	3	2	-7	1	-1	-21	-13	/	/	/
COc1ccc2c(c1)nc(NCCCO)n2Cc1ccccc1	0	0	3	-8	0	-1	/	/	/	/	/
C=C(C)C(=O)Nc1cccc(C2=NOC3(C2)C[C@@H](C(N)=O)N(C(=O)c2cc([N+](=O)[O-])cc([N+](=O)[O-])c2)C3)c1 (stereo partly drawn)	46*	87*	4	61*	-2	18	49*	-16	-1	11	-1
CCOC(=O)c1c(C)[nH]c(C(=O)OCC(=O)Nc2cc(Cl)ccc2OC)c1C	-2	22	0	-2	-2	-2	/	/	/	/	/
COc1ccc(OC)c(Cc2nnc(CCC(=O)NCc3nc4ccccc4s3)o2)c1	3	-3	1	63*	0	5	-18	-13	/	/	/
CCc1ncn(CCc2ccccc2OC)c1C(C)C	4	/	/	/	1	0	/	/	/	/	/
Cc1cccc(C)c1NC(=O)C1C(c2ccccc2)=Nc2ccccc2N1C(=O)c1cnccn1 (stereo not drawn)	-11	/	/	/	1	-1	/	/	/	/	/
CN(C)C(CNC(=O)c1cc(-c2ccco2)nc2ccccc12)c1ccccc1 (stereo not drawn)	-8	86*	5	70*	34	33	55*	-12	13*	46*	-2	DNMT1 interf DR=>99
O=Cc1ccc2oc3nc4n(c(=O)c3c(=O)c2c1)CCCS4	25	94*	5	80*	45	45*	67*	-11	-4	-4	-1
O=C(CCS(=O)(=O)c1ccc(Br)cc1)NC1CCCC1	-2	56*	0	75*	0	3	62*	-9	-23	3	3
Cc1ccc(S(=O)(=O)Cc2ccc(C(=O)N3CCCCCC3)o2)cc1	6	7	5	18	-1	-6	/	/	/	/	/
CCN1CCN(S(=O)(=O)c2ccc(OC)cc2)CC1	-1	4	1	0	-2	7	/	/	/	/	/
Cc1ccc(NCC(=O)N/N=C/c2ccc(OC(=O)c3ccco3)cc2)cc1	0	1	4	1	0	3	/	/	/	/	/
Cc1ccc(NC(=O)C2CCCN2S(=O)(=O)c2ccc3c(c2)n(C)c(=O)c(=O)n3C)c(C)c1 (stereo not drawn)	4	0	-2	-12	0	4	-10	-11	/	/	/
O=P(CCO)(c1ccccc1)c1ccccc1	1	-1	0	-5	0	0	/	/	/	/	/
O=C(COc1ccc2cc(Br)ccc2c1Br)N1CCOCC1	-23	-3	5	-8	0	4	/	/	/	/	/
COc1ccc(S(=O)(=O)N2Cc3ccccc3CC2C(=O)O)cc1 (stereo not drawn)	19	60*	4	75*	0	14	64*	-15	0	0	-1
COc1ccc2[nH]c(=O)cc(C(=O)O)c2c1	6	58*	2	69*	0	14	73*	-10	-4	8	6
NS(=O)(=O)c1ccc(NC(=O)/C=C/c2ccco2)cc1	0	62*	5	68*	4	19	64*	-5	5	7	0
SMILES	SUMO1-SIM PPI	DNMT1 inh	STEP block	Scp-1 inhibitor	LMPTP block	CSN deneddyl inh	Scp-1 conf	MG interference	Scp-1 Tm shift	DNMT1 inh conf	Beacon interf	others
COc1ccc(C2CC(c3ccccc3)=NN2S(=O)(=O)c2ccccc2)cc1 (stereo not drawn)	-4	-1	5	-16	2	6	/	/	/	/	/
COc1ccc(C(=O)Nc2cc3c(oc2=O)CCCC3=O)cc1	-13	68*	1	57*	1	24	44*	-6	-2	2	1
CCn1c2ccccc2c2nnc(SCC(=O)c3c(N)n(C)c(=O)n(C)c3=O)nc21	6	-17	12	63*	-1	11	-3	-10	/	/	/
COc1cccc(S(=O)(=O)N(C)C[C@@H]2OCc3cn(nn3)CCCC(=O)N([C@H](C)CO)C[C@H]2C)c1	4	5	-1	/	0	-5	/	/	/	/	/
CC1C=CC(C)C(C(=O)O)C1C(=O)O (stereo not drawn)	9	61*	3	86*	-1	13	55*	-20	-26	0	1
COC(=O)CC1C(=O)NCCN1C(=S)NC(=O)CCc1ccccc1 (stereo not drawn)	-2	-15	-3	-2	-3	6	/	/	/	/	/
